Assays:
[1] = tested on: HL-60; assay: In vitro induction of cell differentiation in HL-60 cells relative to 1,25(OH)2D3 (100); format: functional, Homo sapiens
In short: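 HL-60 cells seeded at 4×10^4 cells/mL in RPMI 1640 with 20% FCS and gentamycin, 37 °C, 5% CO2. Compounds added in ethanol (final <0.2%) one day later, then cultured 4 days. Differentiation read as NBT reduction: 1×10^6 cells/mL mixed with PMA (200 ng/mL) and NBT ([…]), 30 min at 37 °C. Formazan-positive cells counted by hemacytometer.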

[2] = tested on: Mus musculus; assay: Hypercalcemic effect by daily sc injection of compound was measured as serum calcium concentration in vitamin D-replete normal NMRI mice relative to 1,25(OH)2D3 (100); format: functional
In short: (§1)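 Vitamin D-replete normal NMRI mice given compound or solvent by daily subcutaneous injection for 7 consecutive days. Serum calcium concentration used as the read-out.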

[3] = molecular target: T1, Vitamin D3 receptor (Sus scrofa) (UniProt A3RGC1); assay: Binding affinity for porcine intestinal Vitamin D3 receptor (VDR) relative to 1,25(OH)2D3 (100)
T1 sequence (whole entry): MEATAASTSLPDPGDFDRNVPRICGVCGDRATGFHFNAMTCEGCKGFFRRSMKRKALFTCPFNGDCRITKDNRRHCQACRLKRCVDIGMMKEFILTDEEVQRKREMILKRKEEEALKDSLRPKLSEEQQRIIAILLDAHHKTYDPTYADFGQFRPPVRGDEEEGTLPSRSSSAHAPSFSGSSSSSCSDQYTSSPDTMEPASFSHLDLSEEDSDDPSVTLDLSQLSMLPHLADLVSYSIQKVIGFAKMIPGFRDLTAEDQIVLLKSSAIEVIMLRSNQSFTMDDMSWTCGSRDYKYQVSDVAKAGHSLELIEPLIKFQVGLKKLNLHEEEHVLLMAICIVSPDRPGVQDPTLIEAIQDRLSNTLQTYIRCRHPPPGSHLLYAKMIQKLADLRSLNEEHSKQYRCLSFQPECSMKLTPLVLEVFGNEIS
In short: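 Competition with [3H]1,25(OH)2D3 for receptor in high-speed supernatant of normal pig intestinal mucosa homogenate. Incubated 20 h at 4 °C, then dextran-coated charcoal phase separation. Relative affinity from the concentration displacing 50% of tracer, referenced to 1,25(OH)2D3 at 100%.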

[4] = molecular target: T2, Vitamin D-binding protein (Homo sapiens) (UniProt P02774); assay: Binding affinity for human vitamin D binding protein (hDBP) relative to 1,25(OH)2D3 (100)
T2 sequence (whole entry): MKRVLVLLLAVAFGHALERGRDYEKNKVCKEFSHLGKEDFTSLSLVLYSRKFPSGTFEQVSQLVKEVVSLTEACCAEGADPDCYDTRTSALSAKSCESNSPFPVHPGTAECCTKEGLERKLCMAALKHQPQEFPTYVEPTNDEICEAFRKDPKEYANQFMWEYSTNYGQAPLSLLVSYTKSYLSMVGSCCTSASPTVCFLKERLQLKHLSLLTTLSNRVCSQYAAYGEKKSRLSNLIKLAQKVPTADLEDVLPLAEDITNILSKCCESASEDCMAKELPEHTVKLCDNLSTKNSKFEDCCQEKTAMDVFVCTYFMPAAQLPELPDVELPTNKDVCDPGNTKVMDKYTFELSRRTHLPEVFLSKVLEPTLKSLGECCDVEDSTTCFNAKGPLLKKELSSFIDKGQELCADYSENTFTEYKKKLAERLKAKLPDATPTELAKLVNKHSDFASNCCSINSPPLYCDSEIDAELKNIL
In short: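 Competition with [3H]1,25(OH)2D3 for human serum DBP (0.18 μM), purified by affinity chromatography. Ligands added in 5 μL ethanol. Incubated 3 h at 4 °C in 0.01 M Tris-HCl with 0.154 M NaCl, pH 7.4. Bound and free separated with cold dextran-coated charcoal. Activity expressed relative to 1,25(OH)2D3 set at 100.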

[5] = tested on: Keratinocyte cell line; assay: Inhibition of human skin keratinocyte proliferation relative to 1,25(OH)2D3 (100); format: functional
In short: (§2)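 Human foreskin keratinocytes isolated by overnight Dispase digestion and grown in serum-free keratinocyte medium with pituitary extract and EGF. Seeded at 5×10^3 cells/well in medium without insulin. After 1 day, serial dilutions added in ethanol (<0.2% final) for 72 h. Then [3H]thymidine 1 μCi/well for 2 h and incorporation counted.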

[6] = tested on: MCF7; assay: Antiproliferative activity on MCF-7 cells relative to 1,25(OH)2D3 (100); format: functional, Homo sapiens
In short: (§3)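 MCF-7 cells grown in DMEM/F12 with 10% heat-inactivated FCS, glutamine, penicillin and streptomycin, 37 °C, 5% CO2. Seeded at 5×10^3 cells/well. Compounds added after 24 h and incubated 72 h. Then 1 μCi [3H]thymidine per well for 4 h, cells harvested and radioactivity counted. Triplicate cultures. Activity expressed relative to 1,25(OH)2D3 set at 100.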

[7] = molecular target: T3, Vitamin D-binding protein (Rattus norvegicus) (UniProt P04276); assay: Binding affinity for rat vitamin D binding protein (DBP) relative to 1,25(OH)2D3 (100)
T3 sequence (whole entry): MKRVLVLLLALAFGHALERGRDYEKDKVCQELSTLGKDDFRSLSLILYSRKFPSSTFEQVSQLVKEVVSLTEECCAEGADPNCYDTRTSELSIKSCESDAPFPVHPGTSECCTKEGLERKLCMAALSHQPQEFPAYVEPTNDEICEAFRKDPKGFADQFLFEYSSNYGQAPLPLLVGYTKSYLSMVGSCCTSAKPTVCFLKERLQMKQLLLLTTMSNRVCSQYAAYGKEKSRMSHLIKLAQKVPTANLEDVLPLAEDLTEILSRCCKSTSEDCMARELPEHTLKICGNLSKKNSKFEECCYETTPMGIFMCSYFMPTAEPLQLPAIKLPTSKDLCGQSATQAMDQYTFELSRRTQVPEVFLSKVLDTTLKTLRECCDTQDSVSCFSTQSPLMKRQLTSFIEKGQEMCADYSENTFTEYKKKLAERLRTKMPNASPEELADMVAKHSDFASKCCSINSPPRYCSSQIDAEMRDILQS

[8] = tested on: Gallus gallus; assay: In Vivo evaluation for the calcemic activity in vitamin D-replete normal in ICA chick; format: functional
[9] = tested on: Keratinocyte cell line; assay: In vitro proliferative activity on keratinocyte cells; format: functional, Homo sapiens; in short: as §2
[10] = tested on: MCF7; assay: In vitro cell proliferative activity on MCF-7 cells; format: functional, Homo sapiens; in short: as §3
[11] = tested on: Mus musculus; assay: In Vivo evaluation for the calcemic activity in vitamin D-replete normal in NMRI mice; format: functional; in short: as §1
[12] = molecular target: T3, Vitamin D-binding protein (Rattus norvegicus); assay: Binding affinity for rat Vitamin D binding protein

Row | Structure (SMILES) | Relative activity [1] | Hypercalcemic activity relative to 1,25(OH)2D3 (=100) [2] | Relative binding affinity [3] | Relative binding affinity [4] | Relative activity [5] | Relative activity [6] | Relative binding affinity [7] | ICA [8] | also measured
1 | C=C1/C(=C\C=C2/CCC[C@]3(C)[C@@H]([C@@H](C)CCCC(C)(C)O)CC[C@@H]23)C[C@@H](O)C[C@@H]1O | 3000 | 800 | 88 | 0.2 |  |  |  |  | 
2 | C[C@H]([C@@H](C)CCCC(C)(C)O)[C@@]1(C)CCC/C(=C\C=C2C[C@@H](O)C[C@H](O)C2)C1 | 10 | 0.25 | 10 | 0 | 80 | 40 |  |  | 
3 | C=C1/C(=C\C=C2/CCC[C@]3(C)[C@@H]([C@H](C)[C@@H](C)CCC(C)(C)O)CC[C@@H]23)C[C@@H](O)C[C@@H]1O | 100 |  | 33 |  |  |  | 67 | 50 | 
4 | C=C1/C(=C\C=C2/CCC[C@]3(C)[C@@H]([C@@H](C)[C@H](C)CCC(C)(C)O)CC[C@@H]23)C[C@@H](O)C[C@@H]1O | 11900 |  | 2000 |  |  |  | 0.25 | 50 | 
5 | C=C1/C(=C\C=C2/CCC[C@]3(C)[C@@H]([C@H](C)[C@H](C)CCC(C)(C)O)CC[C@@H]23)C[C@@H](O)C[C@@H]1O | 1.3 |  | 1.7 |  |  |  | 0.45 | 25 | 
6 | C=C1/C(=C\C=C2/CCC[C@]3(C)[C@@H]([C@H](C)OCCC(C)(C)O)CC[C@@H]23)C[C@@H](O)C[C@@H]1O [MAXACALCITOL] | 197 | 0.3 | 18 | 0 |  |  |  |  | 
7 | C[C@H](CCCC(C)(C)O)[C@H](C)[C@@]1(C)CCC/C(=C\C=C2C[C@@H](O)C[C@H](O)C2)C1 | 75 | 0.25 | 8 | 0 | 60 | 75 |  |  | 
8 | C[C@@H](CCCC(C)(C)O)[C@H](C)[C@@]1(C)CCC/C(=C\C=C2C[C@@H](O)C[C@H](O)C2)C1 | 70 | 25 | 9 | 0 | 85 | 90 |  |  | 
9 | C=C1/C(=C\C=C2/CCC[C@]3(C)[C@@H]([C@H](C)CCCC(C)(C)O)CC[C@@H]23)C[C@@H](O)C[C@@H]1O [CALCITRIOL] |  |  |  |  |  |  |  | 100 | Activity [1]: 100; Activity [9]: 100; Activity [10]: 100; Ca2+ serum [11]: 100; Binding affinity [3]: 100; Binding affinity [12]: 100; Binding affinity [4]: 100
10 | C[C@H](CCCC(C)(C)O)[C@@H](C)[C@@]1(C)CCC/C(=C\C=C2C[C@@H](O)C[C@H](O)C2)C1 | 1000 | 13 | 45 | 3 | 5000 | 2000 |  |  | 
11 | C=C1/C(=C/C=C2/CCC[C@]3(C)C([C@H](C)CC#CC(C)(C)O)=CC[C@@H]23)C[C@@H](O)C[C@@H]1O | 950 | 8 | 85 | 0 |  |  |  |  | 
12 | C=C1/C(=C\C=C2/CCC[C@]3(C)[C@@H]([C@@H](C)[C@@H](C)CCC(C)(C)O)CC[C@@H]23)C[C@@H](O)C[C@@H]1O | 8 |  | 1 |  |  |  | 0.25 | 0.1 | 
13 | C[C@H](CCCC(C)(C)O)[C@H]1CC[C@H]2/C(=C/C=C3C[C@@H](O)C[C@H](O)C3)CCC[C@]12C | 90 | 0.3 | 30 | 48 |  |  |  |  | 

— ChEMBL document CHEMBL1132106, “Synthesis, biological activity, and conformational analysis of four seco-D-15,19-bisnor-1alpha,25-dihydroxyvitamin D analogues, diastereomeric at C17 and C20” (1999)
